Experimental data reported in ChEMBL document CHEMBL1143122, “Novel analogs of D-e-MAPP and B13. Part 1: synthesis and evaluation as potential anticancer agents” (Bioorg Med Chem, 2008).

Each compound was assayed on MCF7 (assay: Drug level in human MCF7 cells at 10 uM per 10^6 cells after 0.5 hrs). Conditions: mcf7, 0.5 h.
Type: ADME, cell-based
In short: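 MCF7 cells kept in RPMI 1640 with 10% fetal calf serum at 37 °C, 5% CO2, then treated with 10 μM analog. Intracellular analog measured over time by HPLC-MS in positive-ion MRM mode. Quantified against calibration curves made by spiking an artificial matrix with standards plus internal standard, using analyte/IS peak-area ratios and linear regression. Reported as pmol per 1×10^6 cells.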
`CCCCCCCCCCCCCC(=O)N[C@H](CO)[C@H](O)c1ccc(NC(=O)CCCCC[n+]2ccccc2)cc1.[Br-]` gave a Drug uptake of 800 pmol.

These compounds were tested on MCF7 (assay: Antiproliferative activity against human MCF7 cells after 48 hrs). Conditions: MCF7, 48 h.
Type: functional, cell-based
With `CCCCCCCCCCCCCC(=O)N[C@H](CO)[C@H](O)c1ccc(NC(=O)CCCCC[n+]2ccccc2)cc1.[Br-]` the IC50 was 20 µM. `CCCCCCCCCCCCCC(=O)N(C)[C@H](C)[C@@H](O)c1ccccc1` showed an IC50 greater than 10 µM. `CCCCCCCCCCCCNC(=O)N[C@@H](CO)[C@@H](O)c1ccc([N+](=O)[O-])cc1` showed an IC50 greater than 10 µM. In the case of `CCCCCCCCCCCCCC(=O)N(C)[C@H](C)[C@H](O)c1ccccc1`, the IC50 is reported as greater than 10 µM. For `CCCCCCCCCCCCCC(=O)N(C)[C@@H](C)[C@H](O)c1ccccc1`, the IC50 was greater than 10 µM. `CCCCCCCCCCCCNC(=O)N[C@H](C)[C@@H](O)c1ccccc1` was tested, and the IC50 was greater than 10 µM. For `CCCCCCCCCCCCCC(=O)N(C)[C@@H](C)[C@@H](O)c1ccccc1`, the IC50 was greater than 10 µM. Compound `CCCCCCCCCCCCNC(=O)N[C@@H](C)[C@H](O)c1ccccc1` has an IC50 greater than 10 µM. `CCCCCCCCCCCCN[C@H](C)[C@@H](O)c1ccccc1` was tested, and the IC50 was 9 µM. Work on `CCCCCCCCCCCCNC(=O)N[C@H](CO)[C@H](O)c1ccc([N+](=O)[O-])cc1` yielded an IC50 greater than 10 µM. In the case of `CCCCCCCCCCCCCC(=O)N[C@H](CO)[C@H](O)c1ccc([N+](=O)[O-])cc1`, the IC50 is reported as 14 µM. In the case of `CCCCCCCCCCCCCC(=O)N[C@H](C)[C@@H](O)c1ccccc1`, the IC50 is reported as 30 µM.
